One may read the IC50 as the midpoint of a concentration-inhibition curve.

The nature of series [1]: Cytotoxicity against human PMP501-1 cells assessed as inhibition of cell proliferation measured after 24 hrs by crystal violet staining assay. Conditions: PMP501-1, 24 h. The series is classed as functional, cell-based. Summed up:
(§1)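 PMP-derived lines (ABX023-1, PMP457-2, PMP501-1) and mucinous colonic adenocarcinoma peritoneal metastasis line C09-1. Seeded at 30 000 cells/well in triplicate in Ham's F12 with 10% FBS, L-glutamine, insulin and sodium selenite. Grown 24 h at 37 °C, then treated for 24 h. Controls were DMSO vehicle, 5-fluorouracil and 10% EtOH dead-cell. Cells were stained with 0.2% crystal violet, solubilised in SDS/EtOH and read at OD595.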

A short description of series [2]: Cytotoxicity against human C09-1 cells assessed as inhibition of cell proliferation measured after 24 hrs by crystal violet staining assay. As to conditions: C09-1, 24 h. The series is classed as functional, cell-based. In outline:
as §1

Series [3] in a line: Cytotoxicity against human PMP457-2 cells assessed as inhibition of cell proliferation measured after 24 hrs by crystal violet staining assay. Format: functional, cell-based. As to conditions: PMP457-2, 24 h. In outline:
as §1

Series [4] in a line: Cytotoxicity against human ABX023-1 cells assessed as inhibition of cell proliferation measured after 24 hrs by crystal violet staining assay. The series is classed as functional, cell-based. Conditions: ABX023-1, 24 h. In outline: as §1
Series [5] in a line: Stability of the compound in 0.1% TFA/MeOH solution measured after 12 hrs by LC/MS analysis. The series is classed as physicochemical. Summed up: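 10 μg aliquots were incubated in 0.1% TFA in MeOH at 30 °C for 12 h, then dried under N2 and redissolved in MeOH. Analysed by UHPLC-DAD-ESI(±)MS on C18 with a water/MeCN gradient containing 0.1% formic acid. Compared against authentic standards run by the same method.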

Each structure is given as a SMILES string.

Take `C[C@@H]1O[C@@H](O[C@H]2CC[C@H](O[C@H]3[C@H](O)C[C@H](c4ccc5c(c4O)C(=O)c4ccc(C[C@@](C)(O)CC(=O)O)c(O)c4C5=O)O[C@@H]3C)O[C@H]2C)C(N)=CC1=O`: the IC50 in series [1] was 12 µM; in series [2], 17 µM; in series [3], more than 100 µM; in series [4], 23 µM.

With `C[C@H]1O[C@@H](c2ccc3c(c2O)C(=O)c2ccc(C[C@@](C)(O)CC(=O)O)c(O)c2C3=O)C[C@@H](O)[C@@H]1O`, the IC50 in series [1] came out at 11 µM; in series [2], 42 µM; in series [3] it was 6.7 µM; in series [4], 49 µM. For the same molecule, the Stabilty result in series [5] is “Stable”.

As to `C[C@@H]1O[C@@H](O[C@H]2[C@H](O)C[C@H](c3ccc4c(c3O)C(=O)c3ccc(C[C@@](C)(O)CC(=O)O)c(O)c3C4=O)O[C@@H]2C)CC[C@@H]1O[C@H]1CC[C@H](O)[C@H](C)O1`, the IC50 is more than 100 µM in series [1], 32 µM in series [2], 23 µM in series [3] and 21 µM in series [4].

As to `C[C@@H]1O[C@@H](O[C@H]2[C@H](O)C[C@H](c3ccc4c(c3O)C(=O)c3ccc(C[C@](C)(CC(=O)O)O[C@H]5CC[C@H](O[C@H]6CC[C@H](O)[C@H](C)O6)[C@H](C)O5)c(O)c3C4=O)O[C@@H]2C)CC[C@@H]1O[C@H]1CC[C@H](O)[C@H](C)O1`, the concentration for half-maximal inhibition (IC50) in series [1] was 18 µM; in series [2], 38 µM; in series [3], 11 µM; in series [4], 45 µM.

`C[C@@H]1O[C@@H](O[C@H]2[C@H](O)C[C@H](c3ccc4c(c3O)C(=O)c3c(O)cc(C[C@](C)(CC(=O)O)O[C@H]5CC[C@H](O[C@H]6CC[C@H](O)[C@H](C)O6)[C@H](C)O5)c(O)c3C4=O)O[C@@H]2C)CC[C@@H]1O[C@H]1CC[C@H](O)[C@H](C)O1`: the IC50 was 2.7 µM in series [1], 8.7 µM in series [2], 1.9 µM in series [3] and 1.4 µM in series [4].

Turning to `C[C@@H]1O[C@@H](O[C@H]2[C@H](O)C[C@H](c3ccc4c(c3O)C(=O)c3ccc(C[C@@](C)(O)CC(=O)O)c(O)c3C4=O)O[C@@H]2C)CC[C@@H]1O`, the IC50 amounted to 14 µM in series [1], 6.6 µM in series [2], 5.9 µM in series [3] and 12 µM in series [4].

`C[C@@H]1O[C@@H](O[C@H]2[C@H](O)C[C@H](c3ccc4c(c3O)C(=O)c3c(O)cc(C[C@@](C)(O)CC(=O)O)c(O)c3C4=O)O[C@@H]2C)CC[C@@H]1O[C@H]1CC[C@H](O)[C@H](C)O1`: the IC50 was determined as 2.5 µM in series [1], 10 µM in series [2], 5.5 µM in series [3] and 4.7 µM in series [4].

For `CSC1=CC(=O)[C@H](C)O[C@H]1O[C@H]1CC[C@H](O[C@H]2[C@H](O)C[C@H](c3ccc4c(c3O)C(=O)c3ccc(C[C@](C)(CC(=O)O)O[C@H]5CC[C@H](O[C@H]6CC[C@H](O)[C@H](C)O6)[C@H](C)O5)c(O)c3C4=O)O[C@@H]2C)O[C@H]1C`, the IC50 in series [1] was 3.9 µM; in series [2], 61 µM; in series [3], 7.8 µM; in series [4], 13 µM.

As for `O=c1[nH]cc(F)c(=O)[nH]1` [FLUOROURACIL], the IC50 is 3.6 µM in series [1], 4 µM in series [2], 2 µM in series [3] and 3.4 µM in series [4].

On to `C[C@@H]1O[C@H]2O[C@@H]3[C@@H](C)O[C@@H](c4ccc5c(c4O)C(=O)c4ccc(C[C@@](C)(O)CC(=O)O)c(O)c4C5=O)C[C@H]3O[C@H]2C[C@@H]1O`, for which the IC50 in series [1] is 23 µM; in series [2] it was 19 µM; in series [3] it was more than 100 µM; in series [4] it was 14 µM. The Stabilty result in series [5] is reported as “Stable”.

Source of the values: ChEMBL document CHEMBL4823261, “Grincamycins P-T: Rearranged Angucyclines from the Marine Sediment-Derived Streptomyces sp. CNZ-748 Inhibit Cell Lines of the Rare Cancer Pseudomyxoma Peritonei” (J Nat Prod, 2021).
